≈ marks a conversion by molar mass, not a printed value.
Legend:
[1] = Antimicrobial activity against Salmonella enterica serotype Newport AM17274 expressing CMY-31 cephalosporinase by agar dilution method; type: functional, Salmonella enterica subsp. enterica serovar Newport
In short: (§1)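 MICs of β-lactams determined by agar dilution against the clinical isolates.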

Escherichia coli [2] = experiment: Antimicrobial activity against Escherichia coli DH5[alpha] transformant harboring pA172 plasmid expressing cephalosporinase CMY-31 by agar dilution method; type: functional
Escherichia coli [3] = experiment: Antimicrobial activity against Escherichia coli DH5[alpha] transformant harboring pH205 plasmid expressing cephalosporinase CMY-36 by agar dilution method; type: functional
Escherichia coli [4] = experiment: Antimicrobial activity against Escherichia coli DH5[alpha] harboring pB-c31 plasmid expressing cephalosporinase CMY-31 by agar dilution method; type: functional
Escherichia coli [5] = experiment: Antimicrobial activity against Escherichia coli DH5[alpha] harboring pB-c36 plasmid expressing cephalosporinase CMY-36 by agar dilution method; type: functional
Escherichia coli [6] = experiment: Antimicrobial activity against Escherichia coli DH5[alpha] harboring pB-c2 plasmid expressing cephalosporinase CMY-2 by agar dilution method; type: functional
[7] = biological target: Class C beta-lactamase CMY-36 (Klebsiella pneumoniae, UniProt Q48435); experiment: Inhibition of Klebsiella pneumoniae HP205 cephalosporinase CMY-36 by UV spectrophotometer in presence of 100 uM of cephalothin
Sequence of Class C beta-lactamase CMY-36 (Q48435 whole entry): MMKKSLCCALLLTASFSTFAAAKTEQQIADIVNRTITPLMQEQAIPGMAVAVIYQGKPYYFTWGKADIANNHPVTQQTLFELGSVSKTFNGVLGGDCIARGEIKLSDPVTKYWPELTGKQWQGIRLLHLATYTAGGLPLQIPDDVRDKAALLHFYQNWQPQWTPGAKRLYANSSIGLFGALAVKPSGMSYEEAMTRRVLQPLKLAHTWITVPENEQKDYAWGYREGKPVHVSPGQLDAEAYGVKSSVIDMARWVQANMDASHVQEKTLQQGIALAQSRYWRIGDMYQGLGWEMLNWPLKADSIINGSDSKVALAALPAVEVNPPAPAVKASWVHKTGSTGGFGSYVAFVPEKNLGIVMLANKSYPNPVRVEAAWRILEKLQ

[8] = Inhibition of CMY-2 by UV spectrophotometer in presence of 100 uM of cephalothin
Klebsiella pneumoniae [9] = experiment: Antimicrobial activity against Klebsiella pneumoniae HP205 expressing CMY-36 cephalosporinase by agar dilution method; type: functional; in short: as §1
Escherichia coli [10] = experiment: Antimicrobial activity against Escherichia coli DH5[alpha] harboring pBCSK plasmid by agar dilution method; type: functional
[11] = Antimicrobial activity against Salmonella enterica serotype Newport AM17274 expressing CMY-31 cephalosporinase by agar dilution method in presence of clavulanic acid; type: functional, Salmonella enterica subsp. enterica serovar Newport; in short: as §1
Klebsiella pneumoniae [12] = experiment: Antimicrobial activity against Klebsiella pneumoniae HP205 expressing CMY-36 cephalosporinase by agar dilution method in presence of clavulanic acid in presence of clavulanic acid; type: functional; in short: as §1
Escherichia coli [13] = experiment: Antimicrobial activity against Escherichia coli DH5[alpha] transformant harboring pA172 plasmid expressing cephalosporinase CMY-31 by agar dilution method in presence of clavulanic acid; type: functional
Escherichia coli [14] = experiment: Antimicrobial activity against Escherichia coli DH5[alpha] transformant harboring pH205 plasmid expressing cephalosporinase CMY-36 by agar dilution method in presence of clavulanic acid; type: functional
Escherichia coli [15] = experiment: Antimicrobial activity against Escherichia coli DH5[alpha] harboring pB-c31 plasmid expressing cephalosporinase CMY-31 by agar dilution method in presence of clavulanic acid; type: functional
Escherichia coli [16] = experiment: Antimicrobial activity against Escherichia coli DH5[alpha] harboring pB-c36 plasmid expressing cephalosporinase CMY-36 by agar dilution method in presence of clavulanic acid; type: functional
Escherichia coli [17] = experiment: Antimicrobial activity against Escherichia coli DH5[alpha] harboring pB-c2 plasmid expressing cephalosporinase CMY-2 by agar dilution method in presence of clavulanic acid; type: functional
Escherichia coli [18] = experiment: Antimicrobial activity against Escherichia coli DH5[alpha] harboring pBCSK plasmid by agar dilution method in presence of clavulanic acid; type: functional
[19] = Antimicrobial activity against Salmonella enterica serotype Newport AM17274 expressing CMY-31 cephalosporinase by agar dilution method in presence of Tazobactam; type: functional, Salmonella enterica subsp. enterica serovar Newport
Klebsiella pneumoniae [20] = experiment: Antimicrobial activity against Klebsiella pneumoniae HP205 expressing CMY-36 cephalosporinase by agar dilution method in presence of Tazobactam; type: functional
Escherichia coli [21] = experiment: Antimicrobial activity against Escherichia coli DH5[alpha] transformant harboring pA172 plasmid expressing cephalosporinase CMY-31 by agar dilution method in presence of Tazobactam; type: functional
Escherichia coli [22] = experiment: Antimicrobial activity against Escherichia coli DH5[alpha] transformant harboring pH205 plasmid expressing cephalosporinase CMY-36 by agar dilution method in presence of Tazobactam; type: functional
Escherichia coli [23] = experiment: Antimicrobial activity against Escherichia coli DH5[alpha] harboring pB-c31 plasmid expressing cephalosporinase CMY-31 by agar dilution method in presence of Tazobactam; type: functional
Escherichia coli [24] = experiment: Antimicrobial activity against Escherichia coli DH5[alpha] harboring pB-c36 plasmid expressing cephalosporinase CMY-36 by agar dilution method in presence of Tazobactam; type: functional
Escherichia coli [25] = experiment: Antimicrobial activity against Escherichia coli DH5[alpha] harboring pB-c2 plasmid expressing cephalosporinase CMY-2 by agar dilution method in presence of Tazobactam; type: functional
Escherichia coli [26] = experiment: Antimicrobial activity against Escherichia coli DH5[alpha] harboring pBCSK plasmid by agar dilution method in presence of Tazobactam; type: functional

Structure (SMILES)	MIC [1] [µg/mL]	MIC (Escherichia coli [2]) [µg/mL]	MIC (Escherichia coli [3]) [µg/mL]	MIC (Escherichia coli [4]) [µg/mL]	MIC (Escherichia coli [5]) [µg/mL]	MIC (Escherichia coli [6]) [µg/mL]	MIC (Klebsiella pneumoniae [9]) [µg/mL]	MIC (Escherichia coli [10]) [µg/mL]	further results
CO/N=C(\C(=O)N[C@@H]1C(=O)N2C(C(=O)[O-])=C(C[N+]3(C)CCCC3)CS[C@H]12)c1csc(N)n1	0.12 (≈ 0.25 µM)	0.12 (≈ 0.25 µM)	0.25 (≈ 0.52 µM)	0.25 (≈ 0.52 µM)	0.25 (≈ 0.52 µM)	0.25 (≈ 0.52 µM)	–	–	–
C[C@]1(/C=C\C#N)[C@H](C(=O)O)N2C(=O)C[C@H]2S1(=O)=O	–	–	–	–	–	–	–	–	IC50 [7]: 300 nM; IC50 [8]: 300 nM
CC1(C)S[C@@H]2[C@H](NC(=O)[C@H](N)c3ccc(O)cc3)C(=O)N2[C@H]1C(=O)O [AMOXICILLIN]	> 256	> 256	> 256	> 256	> 256	> 256	> 256	2 (≈ 5.47 µM)	MIC [11]: > 64 µg/mL; MIC (Klebsiella pneumoniae [12]): > 64 µg/mL; MIC (Escherichia coli [13]): > 64 µg/mL; MIC (Escherichia coli [14]): > 64 µg/mL; MIC (Escherichia coli [15]): > 64 µg/mL; MIC (Escherichia coli [16]): > 64 µg/mL; MIC (Escherichia coli [17]): > 64 µg/mL; MIC (Escherichia coli [18]): 2 µg/mL
CO/N=C(\C(=O)N[C@@H]1C(=O)N2C(C(=O)O)=C(COC(C)=O)CS[C@H]12)c1csc(N)n1 [CEFOTAXIME]	32 (≈ 70.3 µM)	32 (≈ 70.3 µM)	32 (≈ 70.3 µM)	128 (≈ 281 µM)	128 (≈ 281 µM)	128 (≈ 281 µM)	32 (≈ 70.3 µM)	0.12 (≈ 0.263 µM)	–
CO[C@@]1(NC(=O)Cc2cccs2)C(=O)N2C(C(=O)O)=C(COC(N)=O)CS[C@@H]21 [CEFOXITIN]	> 256	> 256	> 256	> 256	> 256	> 256	> 256	4 (≈ 9.36 µM)	–
CC(C)(O/N=C(\C(=O)N[C@@H]1C(=O)N2C(C(=O)[O-])=C(C[n+]3ccccc3)CS[C@H]12)c1csc(N)n1)C(=O)O [CEFTAZIDIME]	32 (≈ 58.5 µM)	128 (≈ 234 µM)	128 (≈ 234 µM)	256 (≈ 468 µM)	256 (≈ 468 µM)	256 (≈ 468 µM)	64 (≈ 117 µM)	0.5 (≈ 0.915 µM)	–
CO/N=C(\C(=O)N[C@@H]1C(=O)N2C(C(=O)O)=C(CSc3nc(=O)c(O)nn3C)CS[C@H]12)c1csc(N)n1 [CEFTRIAXONE]	16 (≈ 28.9 µM)	32 (≈ 57.7 µM)	64 (≈ 115 µM)	256 (≈ 462 µM)	128 (≈ 231 µM)	128 (≈ 231 µM)	32 (≈ 57.7 µM)	0.12 (≈ 0.216 µM)	–
CO/N=C(\C(=O)N[C@@H]1C(=O)N2C(C(=O)O)=C(COC(N)=O)CS[C@H]12)c1ccco1 [CEFUROXIME]	> 256	> 256	> 256	> 256	> 256	> 256	> 256	2 (≈ 4.71 µM)	–
Cc1onc(-c2ccccc2Cl)c1C(=O)N[C@@H]1C(=O)N2[C@@H]1SC(C)(C)[C@@H]2C(=O)O [CLOXACILLIN]	–	–	–	–	–	–	–	–	IC50 [7]: 4 nM; IC50 [8]: 4 nM
C[C@@H](O)[C@H]1C(=O)N2C(C(=O)O)=C(SCCNC=N)C[C@H]12 [IMIPENEM ANHYDROUS]	0.25 (≈ 0.835 µM)	0.5 (≈ 1.67 µM)	0.5 (≈ 1.67 µM)	0.5 (≈ 1.67 µM)	0.5 (≈ 1.67 µM)	0.5 (≈ 1.67 µM)	0.5 (≈ 1.67 µM)	–	–
CCN1CCN(C(=O)N[C@@H](C(=O)N[C@@H]2C(=O)N3[C@@H]2SC(C)(C)[C@@H]3C(=O)O)c2ccccc2)C(=O)C1=O [PIPERACILLIN]	64 (≈ 124 µM)	128 (≈ 247 µM)	128 (≈ 247 µM)	256 (≈ 495 µM)	256 (≈ 495 µM)	256 (≈ 495 µM)	128 (≈ 247 µM)	1 (≈ 1.93 µM)	MIC [19]: 16 µg/mL; MIC (Klebsiella pneumoniae [20]): 32 µg/mL; MIC (Escherichia coli [21]): 32 µg/mL; MIC (Escherichia coli [22]): 32 µg/mL; MIC (Escherichia coli [23]): 64 µg/mL; MIC (Escherichia coli [24]): 64 µg/mL; MIC (Escherichia coli [25]): 64 µg/mL; MIC (Escherichia coli [26]): 0.5 µg/mL
CC1(C)S[C@@H]2[C@H](NC(=O)[C@H](C(=O)O)c3ccsc3)C(=O)N2[C@H]1C(=O)O [TICARCILLIN]	> 256	> 256	> 256	> 256	> 256	> 256	> 256	2 (≈ 5.2 µM)	–

From ChEMBL document CHEMBL1629653, “CMY-31 and CMY-36 cephalosporinases encoded by ColE1-like plasmids” (Antimicrob Agents Chemother, 2009)
